CXCR6 block – inhibitors of human CXCR6 receptor. O00574. CHO-K1 PathHunter CXCR6 beta-arrestin, luminescence. inhibition, % at 20 µM. actives 0.36% (n = 360,000); in the data active = inhibition above about 34%, passing the limit was not always enough;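 note: antagonist mode with CXCL16 agonist at 10 nM final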
APJ agonist – APJ receptor agonism; P35414; CHO-K1 APJ PathHunter beta-arrestin, luminescence; 0% DMSO wells, 100% apelin; activation, % at 20 µM; actives 0.11% (n = 330,000);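 active = activation more than six SD over the plate average, tested at 20 µM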
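Test system – PathHunter CHO-K1 APJ (AGTRL-1) beta-arrestin reporter cells · Input – 1000 cells/well · Compound – single test compound dose, 20 µM final, 1% DMSO · Times – compound stimulation 90 min at 25 °C, detection 60 min · Technique – beta-gal luminescence · Read-out basis – APJ–arrestin association signal · Control set – negative DMSO alone, positive Apelin-13 at 10 nM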
EBI2 block – EBI2 (human) antagonism; P32249; EBI2 beta-arrestin recruitment, luminescence, 7a,25-OHC stimulated; inhibition, % at 5 µM; actives 0.81% (n = 360,000); in the data active = inhibition above about 38%;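 note: enzyme fragment complementation signal reports receptor beta-arrestin coupling in cells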
APJ antagonist – APJ receptor antagonism. P35414. CHO-K1 APJ beta-arrestin complementation, luminescence. inhibition, % at 20 µM. actives 0.32% (n = 330,000). AID 2521;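 active = inhibition above about 40% at 20 µM, limit read from the data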;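 note: cells challenged with 10 nM apelin-13 agonist together with compound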
CCR6 antagonist – CCR6 (human) receptor antagonism | P51684 | CHO-K1 CCR6 PathHunter beta-arrestin, luminescence, CCL20-stimulated | inhibition, % at 20 µM | actives 0.49% (n = 340,000);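 active = compounds whose inhibition of the agonist-driven luminescence signal at 20 µM reaches about 50%, limit read from the data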;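 note: cells stimulated with CCL20 at 14 nM final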
Target sequence (P51684 whole entry, looked up): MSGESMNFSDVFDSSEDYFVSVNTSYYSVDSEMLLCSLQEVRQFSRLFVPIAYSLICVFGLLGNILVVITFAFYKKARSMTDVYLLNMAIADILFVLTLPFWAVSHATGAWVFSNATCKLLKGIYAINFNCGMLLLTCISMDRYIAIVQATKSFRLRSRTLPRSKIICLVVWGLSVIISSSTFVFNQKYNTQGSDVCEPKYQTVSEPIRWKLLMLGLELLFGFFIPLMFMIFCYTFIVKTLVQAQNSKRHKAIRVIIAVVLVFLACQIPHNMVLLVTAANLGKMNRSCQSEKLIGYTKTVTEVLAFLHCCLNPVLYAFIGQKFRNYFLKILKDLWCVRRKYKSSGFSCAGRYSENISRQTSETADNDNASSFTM
EBI2 conf – EBI2 (human) antagonism, single concentration confirmation | shares compounds with EBI2 block | EBI2 beta-arrestin luminescence, 7a,25-OHC antagonism | inhibition, % at 5 µM | actives 29% (n = 2,400);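 active = inhibition of at least 50%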
EBI2 agonist – EBI2 agonism counter-screen; shares compounds with EBI2 block; EBI2-expressing cells, agonist mode, luminescence, 60 min; 0% vehicle, 100% 7α,25-dihydroxycholesterol control; activation, % at 5 µM; 2,400 tested, under 10 active;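 active = activation of at least 50%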
bGal counter – inhibits E. coli beta-galactosidase, counter-screen for EBI2 antagonists; shares compounds with EBI2 block; purified beta-galactosidase, luminescent Galacton Star, 15 min; inhibition, % at 5 µM; actives 1% (n = 2,400); AID 652176;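 active = replicate-average signal at least 3 plate SD below neutral wells, shown as high inhibition, flagging enzyme-inhibiting false positives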;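 note: higher means stronger loss of beta-gal luminescence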
Large screens that a line does not name were inactive (follow-up assays come after a bar, where shown). A selection: hits, their analogues and other compounds. The true share with any hit is near 1.5%.

COc1cccc(/C=C/C(=O)N2CCN(S(=O)(=O)c3ccccc3)CC2)c1	EBI2 block 89.9 (no result: APJ agonist, APJ antagonist, CCR6 antagonist) | EBI2 conf 62.5 | EBI2 agonist inactive | bGal counter inactive
COc1ccc2nc(Nc3sc4c(c3C(N)=O)CCCC4)sc2c1	none
CSc1nnc2c3cc(F)ccc3n(Cc3ccccc3)c2n1	none
COc1ccc2oc(C(=O)N3CCN(S(=O)(=O)c4c(C)c(C)cc(C)c4C)CC3)c(C)c2c1	EBI2 block 80 (no result: APJ agonist, APJ antagonist) | EBI2 conf 53 | EBI2 agonist inactive | bGal counter inactive
Cc1ccc(CNC(=O)c2ccc(S(=O)(=O)N3CCCCCC3)cc2)cc1	EBI2 block 71.7 (no result: APJ agonist, APJ antagonist, CCR6 antagonist) | EBI2 conf inactive | EBI2 agonist inactive | bGal counter inactive
Cc1cccc(NC(=O)CCC(=O)N/N=C/c2cc([N+](=O)[O-])ccc2O)c1	none
CCc1oc(C(=O)OC)cc1CSC(=N)N	none
CCOC(=O)c1c2ccc(OCC(=O)N/N=C/c3ccc(C)cc3)cc2n2ccccc12	EBI2 block 47.7 | EBI2 conf inactive | EBI2 agonist inactive | bGal counter inactive
CCOc1ccc(S(=O)(=O)N(C)c2ccc(OCC(=O)NCCc3ccc(OC)cc3)cc2)cc1	EBI2 block 55 | EBI2 conf inactive | EBI2 agonist inactive | bGal counter inactive
CCOC(=O)c1ccc2ncc(C(=O)OCC)c(NCCN3CCOCC3)c2c1	none
O=C(COc1ccc(Br)cc1)N1CCN(c2ccc([N+](=O)[O-])c(N3CCCCC3)c2)CC1	EBI2 block 77 | EBI2 conf 57 | EBI2 agonist inactive | bGal counter inactive
CCCC(=O)n1nc(-c2ccc(Cl)cc2)nc1SC	EBI2 block 79.6 | EBI2 conf inactive | EBI2 agonist inactive | bGal counter inactive
O=C(NCCO)c1cccc(-c2cnc3c(Nc4cccc(OC(F)(F)C(F)F)c4)nccn23)c1	none (no result: APJ agonist, APJ antagonist, CCR6 antagonist)
O=C(c1cc(=O)c2cc(Cl)ccc2o1)N1CCN(Cc2ccccc2)CC1	EBI2 block 93.0 | EBI2 conf 91.7 | EBI2 agonist inactive | bGal counter inactive
CCCCn1c2ccc(F)cc2c2nnc(SCCN3CCCCC3)nc21	EBI2 block 57 | EBI2 conf inactive | EBI2 agonist inactive | bGal counter inactive
O=C(c1ccccc1)N1CCN(c2ncccn2)CC1	none
CCOC(=O)N1CCN(C(=O)/C=C/c2ccc3c(c2)OCO3)CC1	EBI2 block 59.3 | EBI2 conf 61.3 | EBI2 agonist inactive | bGal counter inactive
CN1CCN(C(=O)c2ccc(-c3ccccc3)cc2)CC1	none
NNc1ccc([N+](=O)[O-])c2[nH][nH]c(=O)c12	none (no result: APJ agonist, APJ antagonist, CCR6 antagonist)
S=C1NC[C@H](CC2CCCCC2)N1CCc1cccc2ccccc12	EBI2 block 51.4 | EBI2 conf inactive | EBI2 agonist inactive | bGal counter inactive
Nc1ccc(N(CCO)CCO)cc1	none
CC1CCc2c(sc3ncnc(NCCCOC(C)C)c23)C1 (stereo unspecified)	EBI2 block 45 | EBI2 conf inactive | EBI2 agonist inactive | bGal counter inactive
OCCCNc1cc(-c2ccccc2)nc2cc(-c3ccc(F)cc3)nn12	EBI2 block 55 | EBI2 conf inactive | EBI2 agonist inactive | bGal counter inactive
O=C(CSc1ccc(Cl)cc1)Nc1ccccc1Oc1ccccc1	EBI2 block 55 | EBI2 conf inactive | EBI2 agonist inactive | bGal counter inactive
Cc1ccc(OCCNC(=O)Cc2ccc(F)cc2)cc1	EBI2 block 50.0 | EBI2 conf inactive | EBI2 agonist inactive | bGal counter inactive
CC(=O)NC(c1cccc([N+](=O)[O-])c1)c1c(OC(C)=O)ccc2ccccc12 (stereo unspecified)	none
COc1ccc(/C=C2\C(=O)ON=C2c2ccccc2)cc1	none
CC(=O)c1ccc(S(=O)(=O)N2CCN(CCOc3ccc(Br)cc3)CC2)cc1	EBI2 block 89.6 | EBI2 conf 58.1 | EBI2 agonist inactive | bGal counter inactive
